Results as given in ChEMBL document CHEMBL4184148 (Bioorg Med Chem Lett, 2017).

How the values were obtained:
[1] = system: Tyrosine-protein kinase ABL1 (Homo sapiens), P00519 [T315I]; experiment: Binding affinity to human non-phosphorylated ABL1 T315I mutant (S229 to K512 residues) expressed in HEK293 cells at 1 uM by Kinomescan method relative to control; type: cell-based
[2] = molecular target: Serine/threonine-protein kinase pim-3 (Homo sapiens) (UniProt Q86V86); experiment: Binding affinity to wild-type human partial length PIM3 (G16 to A317 residues) expressed in Escherichia coli BL21 at 1 uM by Kinomescan method relative to control
[3] = system: Tyrosine-protein kinase ABL1 (Homo sapiens), P00519 [M351T]; experiment: Binding affinity to human phosphorylated ABL1 M351T mutant (S229 to K512 residues) expressed in HEK293 cells at 1 uM by Kinomescan method relative to control; type: cell-based
[4] = molecular target: Serine/threonine-protein kinase ULK1 (Homo sapiens) (UniProt O75385); experiment: Binding affinity to wild-type human partial length ULK1 (M1 to T309 residues) expressed in HEK293 cells at 1 uM by Kinomescan method relative to control; type: cell-based
[5] = molecular target: Serine/threonine-protein kinase tousled-like 2 (Homo sapiens) (UniProt Q86UE8); experiment: Binding affinity to wild-type human partial length TLK2 (E424 to N749 residues) expressed in Escherichia coli BL21 at 1 uM by Kinomescan method relative to control
[6] = molecular target: Myosin light chain kinase 2, skeletal/cardiac muscle (Homo sapiens) (UniProt Q9H1R3); experiment: Binding affinity to wild-type human partial length MYLK2 (D258 to K570 residues) expressed in Escherichia coli BL21 at 1 uM by Kinomescan method relative to control
[7] = molecular target: Ribosomal protein S6 kinase alpha-4 (Homo sapiens) (UniProt O75676); experiment: Binding affinity to wild-type human partial length N-terminal RPS6KA4 kinase domain 1 expressed in Escherichia coli BL21 at 1 uM by Kinomescan method relative to control
[8] = molecular target: Serine/threonine-protein kinase Nek4 (Homo sapiens) (UniProt P51957); experiment: Binding affinity to wild-type human full length NEK4 (M1 to F841 residues) expressed in HEK293 cells at 1 uM by Kinomescan method relative to control; type: cell-based
In short: (§1)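 Kinome-wide competition binding panel run by an outside provider, with each compound tested at a single concentration. Activity is read against the kinase panel.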

[9] = molecular target: MAP kinase-interacting serine/threonine-protein kinase 2 (Homo sapiens) (UniProt Q9HBH9); experiment: Binding affinity to wild-type human partial length MKNK2 (G63 to S388 residues) expressed in HEK293 cells at 1 uM by Kinomescan method relative to control; type: cell-based
[10] = molecular target: Phosphatidylinositol 5-phosphate 4-kinase type-2 gamma (Homo sapiens) (UniProt Q8TBX8); experiment: Binding affinity to wild-type human partial length PIP5K2C (M1 to A421 residues) expressed in HEK293 cells at 1 uM by Kinomescan method relative to control; type: cell-based
[11] = system: Receptor-type tyrosine-protein kinase FLT3 (Homo sapiens), P36888 [K663Q]; experiment: Binding affinity to human partial length FLT3 K663Q mutant (V592 to Y969 residues) expressed in Escherichia coli BL21 at 1 uM by Kinomescan method relative to control
[12] = molecular target: Phosphatidylinositol 4-kinase beta (Homo sapiens) (UniProt Q9UBF8); experiment: Binding affinity to wild-type human full length PIK4CB (M1 to M828 residues) expressed in HEK293 cells at 1 uM by Kinomescan method relative to control; type: cell-based; in short: as §1
Aurora kinase B [13] = molecular target: T1, Aurora kinase B (Homo sapiens, UniProt Q96GD4); experiment: Inhibition of recombinant full length His-tagged human Aurora B expressed in baculovirus expression system by Z'LYTE assay
In short: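 Z'LYTE biochemical kinase assay run at the Km ATP concentration for each kinase. IC50 was determined and reported ± standard error.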

Aurora kinase B [14] = molecular target: T1, Aurora kinase B; experiment: Inhibition of Aurora B in human HCT116 cells assessed as reduction in histone H3 phosphorylation at S10 residues after 4 hrs by Western blot analysis; type: cell-based
In short: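 Cells were exposed to compound in dose-response for 4 h, then lysed for western blotting of histone H3 pS10. The cellular EC50 was derived from the dose-response curves. Three replicate experiments were run.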

[15] = molecular target: Mitogen-activated protein kinase kinase kinase 19 (Homo sapiens) (UniProt Q56UN5); experiment: Binding affinity to wild-type human partial length YSK4 (T1019 to H1328 residues) expressed in HEK293 cells at 1 uM by Kinomescan method relative to control; type: cell-based
[16] = molecular target: Cyclin-dependent kinase 5 (Homo sapiens) (UniProt Q00535); experiment: Binding affinity to wild-type human full length CDK5 (M1 to P292 residues) expressed in Escherichia coli BL21 at 1 uM by Kinomescan method relative to control
In short: (§2)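 Run as one kinome-wide competition binding panel with each compound at a single fixed concentration. Results were plotted as a kinome-wide selectivity map.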

[17] = molecular target: Rhodopsin kinase GRK1 (Homo sapiens) (UniProt Q15835); experiment: Binding affinity to wild-type human full length GRK1 (M1 to S563 residues) expressed in HEK293 cells at 1 uM by Kinomescan method relative to control; type: cell-based; in short: as §2
[18] = molecular target: Cyclin-dependent kinase 11B (Homo sapiens) (UniProt P21127); experiment: Binding affinity to wild-type human partial length CDK11 (M1 to N360 residues) expressed in Escherichia coli BL21 assessed as residual activity at 1000 nM after 1 hr by Kinomescan method relative to control
[19] = molecular target: Mitogen-activated protein kinase 4 (Homo sapiens) (UniProt P31152); experiment: Binding affinity to wild-type human partial length ERK4 (M1 to L365 residues) expressed in Escherichia coli BL21 at 1 uM by Kinomescan method relative to control
[20] = molecular target: Serine/threonine-protein kinase D2 (Homo sapiens) (UniProt Q9BZL6); experiment: Binding affinity to wild-type human partial length PRKD2 (A519 to E838 residues) expressed in Escherichia coli BL21 at 1 uM by Kinomescan method relative to control
[21] = molecular target: Muscle, skeletal receptor tyrosine-protein kinase (Homo sapiens) (UniProt O15146); experiment: Binding affinity to wild-type human partial length MUSK (M553 to V869 residues) expressed in Escherichia coli BL21 at 1 uM by Kinomescan method relative to control
[22] = system: Proto-oncogene tyrosine-protein kinase receptor Ret (Homo sapiens), P07949 [V804L]; experiment: Binding affinity to human partial length RET V804L mutant (E713 to D1014 residues) expressed in Escherichia coli BL21 at 1 uM by Kinomescan method relative to control
[23] = molecular target: Serine/threonine-protein kinase 24 (Homo sapiens) (UniProt Q9Y6E0); experiment: Binding affinity to wild-type human partial length MST3 (A30 to S311 residues) expressed in Escherichia coli BL21 at 1 uM by Kinomescan method relative to control
[24] = system: Mast/stem cell growth factor receptor Kit (Homo sapiens), P10721 [L576P]; experiment: Binding affinity to human partial length KIT L576P mutant (Y545 to D952 residues) expressed in Escherichia coli BL21 at 1 uM by Kinomescan method relative to control
[25] = molecular target: Ribosomal protein S6 kinase alpha-5 (Homo sapiens) (UniProt O75582); experiment: Binding affinity to wild-type human partial length N-terminal RPS6KA5 kinase domain 1 expressed in Escherichia coli BL21 at 1 uM by Kinomescan method relative to control

T1 sequence (Q96GD4 whole entry): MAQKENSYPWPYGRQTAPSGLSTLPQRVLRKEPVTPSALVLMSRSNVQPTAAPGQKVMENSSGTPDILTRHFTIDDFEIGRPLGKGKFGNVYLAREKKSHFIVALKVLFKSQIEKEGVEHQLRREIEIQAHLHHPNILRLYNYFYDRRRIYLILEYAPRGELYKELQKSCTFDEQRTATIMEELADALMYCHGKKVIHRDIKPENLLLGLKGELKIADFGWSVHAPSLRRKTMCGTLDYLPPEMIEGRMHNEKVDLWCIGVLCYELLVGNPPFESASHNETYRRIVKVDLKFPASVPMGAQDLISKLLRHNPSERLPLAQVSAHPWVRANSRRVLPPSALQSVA
Sequence of Rhodopsin kinase GRK1 (Homo sapiens) (Q15835 whole entry, the tested form may be a part): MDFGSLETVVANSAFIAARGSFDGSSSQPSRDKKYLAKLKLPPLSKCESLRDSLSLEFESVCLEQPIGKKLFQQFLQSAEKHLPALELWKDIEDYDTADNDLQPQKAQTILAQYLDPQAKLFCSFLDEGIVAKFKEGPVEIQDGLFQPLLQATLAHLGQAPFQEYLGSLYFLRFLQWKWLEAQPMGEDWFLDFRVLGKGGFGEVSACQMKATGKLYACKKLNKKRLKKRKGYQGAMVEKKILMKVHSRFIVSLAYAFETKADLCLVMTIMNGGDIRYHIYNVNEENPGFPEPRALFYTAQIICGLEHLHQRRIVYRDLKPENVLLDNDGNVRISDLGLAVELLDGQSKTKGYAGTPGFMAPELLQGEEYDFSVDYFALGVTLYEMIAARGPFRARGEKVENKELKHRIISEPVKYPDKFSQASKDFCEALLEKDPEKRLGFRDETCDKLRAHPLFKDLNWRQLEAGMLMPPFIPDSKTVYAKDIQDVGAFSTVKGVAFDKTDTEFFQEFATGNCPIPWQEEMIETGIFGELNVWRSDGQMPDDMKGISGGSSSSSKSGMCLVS
Sequence of Serine/threonine-protein kinase 24 (Homo sapiens) (Q9Y6E0 whole entry, looked up, the tested form may be a part): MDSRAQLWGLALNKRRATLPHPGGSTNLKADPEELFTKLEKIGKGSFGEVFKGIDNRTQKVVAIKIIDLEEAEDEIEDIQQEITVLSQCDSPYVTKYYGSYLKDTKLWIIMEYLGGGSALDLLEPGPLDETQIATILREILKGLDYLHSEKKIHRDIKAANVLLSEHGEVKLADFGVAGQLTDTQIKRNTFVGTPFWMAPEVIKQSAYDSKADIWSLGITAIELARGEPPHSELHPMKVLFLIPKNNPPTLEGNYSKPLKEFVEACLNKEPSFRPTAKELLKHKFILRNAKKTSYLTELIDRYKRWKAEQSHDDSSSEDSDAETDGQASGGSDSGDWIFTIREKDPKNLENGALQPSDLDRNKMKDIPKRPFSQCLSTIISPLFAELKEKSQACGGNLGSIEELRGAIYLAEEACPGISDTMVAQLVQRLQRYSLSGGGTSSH
Sequence of Phosphatidylinositol 4-kinase beta (Homo sapiens) (Q9UBF8 2-816 limits assumed): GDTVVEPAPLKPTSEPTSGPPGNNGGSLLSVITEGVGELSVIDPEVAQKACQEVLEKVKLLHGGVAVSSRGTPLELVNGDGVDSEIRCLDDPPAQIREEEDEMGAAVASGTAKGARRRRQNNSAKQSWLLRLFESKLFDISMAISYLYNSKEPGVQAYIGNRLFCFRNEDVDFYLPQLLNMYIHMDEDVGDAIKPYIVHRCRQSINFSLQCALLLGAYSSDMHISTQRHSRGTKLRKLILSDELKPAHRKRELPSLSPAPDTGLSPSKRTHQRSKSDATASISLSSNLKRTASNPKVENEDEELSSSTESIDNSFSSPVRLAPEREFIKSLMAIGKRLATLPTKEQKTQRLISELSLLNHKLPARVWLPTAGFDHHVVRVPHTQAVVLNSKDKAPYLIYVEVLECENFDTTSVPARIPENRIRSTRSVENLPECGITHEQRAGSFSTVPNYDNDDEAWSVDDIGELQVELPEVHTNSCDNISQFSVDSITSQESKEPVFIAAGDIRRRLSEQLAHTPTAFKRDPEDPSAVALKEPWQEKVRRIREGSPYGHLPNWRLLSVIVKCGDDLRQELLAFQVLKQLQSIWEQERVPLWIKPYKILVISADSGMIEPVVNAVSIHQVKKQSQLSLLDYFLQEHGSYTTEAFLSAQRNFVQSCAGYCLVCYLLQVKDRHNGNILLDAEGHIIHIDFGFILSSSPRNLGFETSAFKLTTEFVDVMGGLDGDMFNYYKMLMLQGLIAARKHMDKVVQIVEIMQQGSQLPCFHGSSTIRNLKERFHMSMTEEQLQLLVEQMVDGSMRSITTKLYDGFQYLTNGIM
Sequence of Serine/threonine-protein kinase tousled-like 2 (Homo sapiens) (Q86UE8 whole entry, looked up, the tested form may be a part): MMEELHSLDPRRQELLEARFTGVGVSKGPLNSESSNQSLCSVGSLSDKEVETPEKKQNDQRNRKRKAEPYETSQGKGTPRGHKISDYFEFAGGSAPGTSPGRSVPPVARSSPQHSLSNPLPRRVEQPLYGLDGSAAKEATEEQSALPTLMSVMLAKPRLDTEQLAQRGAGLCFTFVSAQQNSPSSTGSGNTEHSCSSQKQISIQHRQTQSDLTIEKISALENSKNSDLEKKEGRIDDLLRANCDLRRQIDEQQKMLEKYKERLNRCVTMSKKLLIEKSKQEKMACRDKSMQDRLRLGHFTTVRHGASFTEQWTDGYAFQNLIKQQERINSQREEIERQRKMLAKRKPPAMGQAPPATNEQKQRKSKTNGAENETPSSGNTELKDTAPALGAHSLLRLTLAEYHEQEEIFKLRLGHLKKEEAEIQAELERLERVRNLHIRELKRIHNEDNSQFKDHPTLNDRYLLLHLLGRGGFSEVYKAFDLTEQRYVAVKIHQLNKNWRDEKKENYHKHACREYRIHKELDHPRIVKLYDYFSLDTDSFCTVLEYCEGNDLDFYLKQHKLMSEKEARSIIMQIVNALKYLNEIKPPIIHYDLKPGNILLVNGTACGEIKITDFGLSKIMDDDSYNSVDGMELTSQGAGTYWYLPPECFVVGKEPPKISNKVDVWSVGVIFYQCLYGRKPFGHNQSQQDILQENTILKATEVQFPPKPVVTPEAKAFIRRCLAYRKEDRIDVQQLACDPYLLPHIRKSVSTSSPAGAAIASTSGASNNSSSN
Sequence of MAP kinase-interacting serine/threonine-protein kinase 2 (Homo sapiens) (Q9HBH9 whole entry, looked up, the tested form may be a part): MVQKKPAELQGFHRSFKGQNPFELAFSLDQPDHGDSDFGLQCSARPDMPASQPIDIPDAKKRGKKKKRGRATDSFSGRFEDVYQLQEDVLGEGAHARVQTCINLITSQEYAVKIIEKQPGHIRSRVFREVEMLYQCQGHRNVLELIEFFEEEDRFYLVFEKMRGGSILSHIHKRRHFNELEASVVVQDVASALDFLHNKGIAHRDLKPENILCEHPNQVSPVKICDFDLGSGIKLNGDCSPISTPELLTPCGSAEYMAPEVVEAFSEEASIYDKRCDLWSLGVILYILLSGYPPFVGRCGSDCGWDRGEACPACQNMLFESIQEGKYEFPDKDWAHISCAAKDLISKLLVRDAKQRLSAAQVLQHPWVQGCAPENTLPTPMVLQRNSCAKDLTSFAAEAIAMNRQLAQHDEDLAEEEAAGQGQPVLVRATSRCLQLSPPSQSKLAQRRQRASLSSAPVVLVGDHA
Sequence of Ribosomal protein S6 kinase alpha-4 (Homo sapiens) (O75676 whole entry, looked up, the tested form may be a part): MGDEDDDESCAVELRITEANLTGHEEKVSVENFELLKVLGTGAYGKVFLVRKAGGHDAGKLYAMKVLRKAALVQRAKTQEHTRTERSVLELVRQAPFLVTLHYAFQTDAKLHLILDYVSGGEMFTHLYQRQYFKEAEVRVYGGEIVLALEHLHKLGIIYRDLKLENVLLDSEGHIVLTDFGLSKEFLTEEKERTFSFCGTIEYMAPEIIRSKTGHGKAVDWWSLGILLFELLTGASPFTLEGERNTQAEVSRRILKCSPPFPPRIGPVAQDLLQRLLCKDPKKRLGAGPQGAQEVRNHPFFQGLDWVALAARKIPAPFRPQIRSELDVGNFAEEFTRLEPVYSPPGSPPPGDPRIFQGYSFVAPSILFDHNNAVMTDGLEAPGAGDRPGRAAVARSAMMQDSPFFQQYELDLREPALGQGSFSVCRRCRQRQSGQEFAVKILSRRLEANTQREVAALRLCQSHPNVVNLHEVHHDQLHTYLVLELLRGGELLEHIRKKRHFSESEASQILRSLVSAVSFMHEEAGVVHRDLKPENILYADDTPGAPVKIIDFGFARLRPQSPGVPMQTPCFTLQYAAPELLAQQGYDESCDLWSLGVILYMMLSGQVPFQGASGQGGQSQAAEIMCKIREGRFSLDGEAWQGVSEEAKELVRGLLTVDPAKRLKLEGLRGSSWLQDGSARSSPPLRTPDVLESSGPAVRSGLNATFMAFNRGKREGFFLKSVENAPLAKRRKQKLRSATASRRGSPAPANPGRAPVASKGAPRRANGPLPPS
Sequence of Cyclin-dependent kinase 5 (Homo sapiens) (Q00535 whole entry, looked up, the tested form may be a part): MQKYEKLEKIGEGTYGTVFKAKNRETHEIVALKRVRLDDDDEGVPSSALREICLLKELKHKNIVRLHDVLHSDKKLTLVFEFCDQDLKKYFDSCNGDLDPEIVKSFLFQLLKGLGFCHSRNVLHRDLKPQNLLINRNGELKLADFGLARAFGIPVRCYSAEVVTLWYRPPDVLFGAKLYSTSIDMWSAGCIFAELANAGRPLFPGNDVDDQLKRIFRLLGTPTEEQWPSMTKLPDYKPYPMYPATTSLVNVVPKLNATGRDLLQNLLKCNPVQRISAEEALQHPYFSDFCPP

## CCC(=O)Nc1ccc(C(=O)Nc2ccc(Nc3ncc4c(n3)N(C)c3ccc(C)cc3C(=O)N4C)cc2)cc1
[1]
  Activity: 81%
[2]
  Activity: 82%
[3]
  Activity: 100%
[4]
  Activity: 91%
[5]
  Activity: 100%
[6]
  Activity: 56%
[7]
  Activity: 95%
[8]
  Activity: 76%
[9]
  Activity: 84%
[10]
  Activity: 100%
[11]
  Activity: 81%
[12]
  Activity: 88%
Aurora kinase B [13]
  IC50: 41 nM
Aurora kinase B [14]
  EC50: 11 nM
[15]
  Activity: 77%
[16]
  Activity: 87%
[17]
  Activity: 76%
[18]
  Activity: 100%
[19]
  Activity: 95%
[20]
  Activity: 98%
[21]
  Activity: 95%
[22]
  Activity: 63%
[23]
  Activity: 100%
[24]
  Activity: 71%
[25]
  Activity: 100%

## C=CC(=O)Nc1ccc(C(=O)Nc2ccc(Nc3ncc4c(n3)N(C)c3ccc(C)cc3C(=O)N4C)cc2)cc1
[1]
  Activity: 100%
[2]
  Activity: 100%
[3]
  Activity: 95%
[4]
  Activity: 79%
[5]
  Activity: 98%
[6]
  Activity: 87%
[7]
  Activity: 100%
[8]
  Activity: 86%
[9]
  Activity: 66%
[10]
  Activity: 56%
[11]
  Activity: 99%
[12]
  Activity: 80%
Aurora kinase B [13]
  IC50: 29 nM
Aurora kinase B [14]
  EC50: 7.1 nM
[15]
  Activity: 72%
[16]
  Activity: 99%
[17]
  Activity: 73%
[18]
  Activity: 100%
[19]
  Activity: 85%
[20]
  Activity: 98%
[21]
  Activity: 96%
[22]
  Activity: 84%
[23]
  Activity: 100%
[24]
  Activity: 85%
[25]
  Activity: 100%
